{
  "source": "paper PMC3457677",
  "about": "(International Journal of Nanomedicine, 2012)",
  "key": {"[1]": {"conditions": "cited from earlier work"}, "[2]": {"system": "human breast adenocarcinoma (MDA-MB-231) cell line", "assay": "MTT cytotoxicity assay", "format": "cell-based", "conditions": "MDA-MB-231, 72 h, read-out: IC50 (μg/mL) on cell lines MDA-MB-231", "summary_of_the_method": "(§1)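 Cells were grown in DMEM with 10% FBS and 1% antibiotics at 37°C under 5% CO2 and seeded in 96-well plates at 5 × 10^4 cells/well (A549: 5 × 10^3) until confluent. Free or SLN-encapsulated compound was added for 72 h. After a PBS wash, MTT (25 μg/mL) was given for 2 h, formazan was dissolved in DMSO and read at 550 nm. IC50 came from a four-parameter logistic fit; n = 6.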"}, "[3]": {"system": "human oral squamous cell carcinoma (Ca9-22) cell line", "assay": "MTT cytotoxicity assay", "format": "cell-based", "conditions": "Ca9-22, 72 h, read-out: IC50 (μg/mL) on cell lines Ca9-22", "summary_of_the_method": "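Ca9-22 cells grown in DMEM with 10% FBS and 1% antibiotics at 37°C, 5% CO2. Seeded at 5 × 10^4 cells/well and grown to confluence. Free or SLN-encapsulated test compound (added solution at 40 μg/mL) applied for 72 hours. After a PBS wash, MTT (25 μg/mL) for 2 h, then DMSO. Absorbance read at 550 nm; IC50 from a four-parameter logistic fit.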"}, "[4]": {"system": "human breast adenocarcinoma with estrogen receptor (MCF7) cell line", "assay": "MTT cytotoxicity assay", "format": "cell-based", "conditions": "MCF7, 72 h, read-out: IC50 (μg/mL) on cell lines MCF7", "summary_of_the_method": "as §1"}, "[5]": {"system": "human hepatocellular liver carcinoma (HepG2) cell line", "assay": "MTT cytotoxicity assay", "format": "cell-based", "conditions": "HepG2, 72 h, read-out: IC50 (μg/mL) on cell lines HepG2", "summary_of_the_method": "as §1"}, "[6]": {"system": "human lung carcinoma (A549) cell line", "assay": "MTT cytotoxicity assay", "format": "cell-based", "conditions": "A549, 72 h, read-out: IC50 (μg/mL) on cell lines A549", "summary_of_the_method": "as §1"}, "In vitro release study": {"assay": "In vitro release study", "format": "physicochemical", "conditions": "pH 7.4 PBS containing 1% F-127", "summary_of_the_method": "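Dialysis bags (MWCO 12,000–14,000 Da, pre-soaked 12 h in water) held 1 mL SLN suspension in 100 mL pH 7.4 phosphate buffer with 1% Pluronic F-127 (sink) at 37°C. At intervals, 1 mL receiver aliquots were withdrawn and replaced with fresh medium. Drug was quantified by C18 HPLC with electrochemical detection. Release percentage was fitted to kinetic models; n = 4.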"}, "[7]": {"conditions": "cited from earlier work", "remark": "listed apart in the source"}, "[8]": {"assay": "Biodistribution in tissues and organs after intravenous administration", "format": "in vivo", "conditions": "Wistar rats, 4.7 mg/kg intravenous, 30 minutes"}, "[9]": {"assay": "In vivo pharmacokinetics after intravenous bolus", "parameters": "species or system Wistar rats", "conditions": "male, Wistar, rat, plasma, 4.7 mg/kg", "summary_of_the_method": "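Fasted male Wistar rats (200–250 g) under urethane anaesthesia received a jugular vein injection of 4.7 mg/kg. The free-drug solution was in ethanol/PEG 400/tetraglycol/water. Heart blood (0.3 mL) was taken at set times, and plasma was extracted with dichloromethane using diclofenac as internal standard, then analysed by HPLC-ECD. A compartment model was fitted; AUC0–∞ by trapezoidal rule plus extrapolation, Cl = dose/AUC0–∞; n = 3.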"}, "[10]": {"assay": "Solubility of PK-L4 in aqueous and receptor media", "format": "physicochemical", "conditions": "compared: pH 7.4 PBS, pH 7.4 PBS containing 1% F-68, pH 7.4 PBS containing 1% F-127"}},
  "data": [
    {"smiles": "COc1cc(NS(C)(=O)=O)ccc1Nc1c2ccccc2nc2ccccc12", "note": "[Amsacrine]", "values": [
      {"measurement": "half-life in plasma", "setting": "[1]", "value": "20 to 30", "unit": "min"}
    ]},
    {"smiles": "COc1cccc2c1C(=O)c1c(O)c3c(c(O)c1C2=O)C[C@@](O)(C(=O)CO)C[C@@H]3O[C@H]1C[C@H](N)[C@H](O)[C@H](C)O1", "note": "[Doxorubicin solution, reference compound]", "values": [
      {"measurement": "IC50", "setting": "[2]", "value": 0.51, "unit": "µg/mL"},
      {"measurement": "IC50", "setting": "[3]", "value": 0.14, "unit": "µg/mL"},
      {"measurement": "IC50", "setting": "[4]", "value": 0.43, "unit": "µg/mL"},
      {"measurement": "IC50", "setting": "[5]", "value": 0.11, "unit": "µg/mL"},
      {"measurement": "IC50", "setting": "[6]", "value": 0.4, "unit": "µg/mL"}
    ]},
    {"smiles": "COc1ccc(Nc2c3ccccc3nc3occ(Cl)c23)cc1", "note": "[PK-L4, 3-Chloro-4-[(4-methoxyphenyl)amino]furo[2,3-b]quinoline]", "values": [
      {"measurement": "Best-fitting release kinetics model", "setting": "In vitro release study", "value": "Higuchi order"},
      {"measurement": "IC50", "setting": "[2]", "value": 2.14, "unit": "µg/mL"},
      {"measurement": "Solubility in water and biocompatible media", "setting": "[7]", "value": "water insoluble"},
      {"measurement": "Main sites of PK-L4 deposition in tissues", "setting": "[8]", "value": "mainly located in the spine, followed by the lungs, brain, small intestine, and heart"},
      {"measurement": "AUC(0-inf)", "setting": "[9]", "value": "1160 ± 87", "unit": "ng·h/mL"},
      {"measurement": "MRT", "setting": "[9]", "value": "61 ± 8.7", "unit": "min"},
      {"measurement": "Vd", "setting": "[9]", "value": "4.12 ± 0.395", "unit": "L/kg"},
      {"measurement": "clearance", "setting": "[9]", "value": 67.9, "unit": "mL/min/kg"},
      {"measurement": "half-life", "setting": "[9]; half-life alpha, after intravenous bolus, rat plasma", "value": "4.68 ± 1.38", "unit": "min"},
      {"measurement": "IC50", "setting": "[3]", "value": 0.04, "unit": "µg/mL"},
      {"measurement": "Solubility of PK-L4 in receptor media", "setting": "[10]", "value": "pH 7.4 PBS containing 1% F-127 exhibited the best solubility"},
      {"measurement": "IC50", "setting": "[4]", "value": 8.47, "unit": "µg/mL"},
      {"measurement": "IC50", "setting": "[5]", "value": 0.04, "unit": "µg/mL"},
      {"measurement": "IC50", "setting": "[6]", "value": 0.11, "unit": "µg/mL"}
    ]}
  ]
}
